This is an account of results in ChEMBL document CHEMBL5338733, “Heterobifunctional Ligase Recruiters Enable pan-Degradation of Inhibitor of Apoptosis Proteins” (J Med Chem, 2023).

By IC50 is commonly meant the concentration that inhibits the measured activity by half.

Calls of active or inactive are those of the source. The calls are words filed in the database; no cut-off is given here.

The target in experiment [1] is Protein cereblon/Zinc finger protein Aiolos (Homo sapiens) (UniProt Q96SW2+Q9UKT9). Description: PROTAC activity at CRBN/IKZF3 in human MM1.S cells assessed as induction of IKZF3 degradation at 1 uM incubated for 16 hrs by western blot analysis. In kind it is cell-based. The method, boiled down: (§1)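 MM.1S cells treated 16 h at the stated concentration. Lysed, run on SDS-PAGE and transferred to PVDF. Probed with primary antibodies overnight at 4 °C, then HRP secondaries, with ECL detection. Band densitometry normalized to loading control and to DMSO-treated cells. Averages of at least three independent experiments.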
Sequence of Protein cereblon/Zinc finger protein Aiolos (Homo sapiens) (Q96SW2 whole entry, looked up): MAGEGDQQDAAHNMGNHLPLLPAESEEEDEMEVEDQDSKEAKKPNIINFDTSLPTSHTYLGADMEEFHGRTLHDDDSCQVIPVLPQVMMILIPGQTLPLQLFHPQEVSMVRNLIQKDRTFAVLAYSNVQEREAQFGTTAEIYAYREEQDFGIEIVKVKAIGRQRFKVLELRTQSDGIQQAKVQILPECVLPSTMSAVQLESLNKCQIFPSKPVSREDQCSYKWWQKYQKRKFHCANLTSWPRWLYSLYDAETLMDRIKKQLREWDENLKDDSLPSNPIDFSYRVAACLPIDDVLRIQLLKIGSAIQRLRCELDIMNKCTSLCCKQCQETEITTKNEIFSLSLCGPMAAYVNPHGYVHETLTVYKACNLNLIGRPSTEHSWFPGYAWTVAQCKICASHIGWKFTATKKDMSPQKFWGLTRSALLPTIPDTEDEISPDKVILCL
Sequence of Protein cereblon/Zinc finger protein Aiolos (Homo sapiens) (Q9UKT9 whole entry, looked up): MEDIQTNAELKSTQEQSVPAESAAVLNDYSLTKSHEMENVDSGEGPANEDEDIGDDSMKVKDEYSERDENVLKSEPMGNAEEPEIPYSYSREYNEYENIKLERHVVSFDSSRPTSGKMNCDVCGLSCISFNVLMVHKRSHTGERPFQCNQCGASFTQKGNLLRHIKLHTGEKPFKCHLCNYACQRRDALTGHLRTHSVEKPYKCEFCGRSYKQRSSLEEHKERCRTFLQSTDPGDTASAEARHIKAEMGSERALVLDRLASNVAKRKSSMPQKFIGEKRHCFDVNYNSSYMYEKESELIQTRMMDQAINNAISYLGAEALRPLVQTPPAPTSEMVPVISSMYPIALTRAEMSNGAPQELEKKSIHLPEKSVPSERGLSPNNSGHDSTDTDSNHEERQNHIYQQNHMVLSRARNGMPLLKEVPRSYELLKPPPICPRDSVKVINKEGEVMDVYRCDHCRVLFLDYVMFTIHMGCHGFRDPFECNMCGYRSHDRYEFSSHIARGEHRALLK
For orientation: In western blotting, separated proteins are transferred to a membrane and probed.

In experiment [2] the target is Baculoviral IAP repeat-containing protein 3 (Homo sapiens) (UniProt Q13489). In words: Induction of cIAP2 degradation in human MM1.S cells assessed as remaining protein level at 0.1 uM incubated for 16 hrs by western blot analysis. Type of experiment: cell-based. The method, boiled down:
(§2)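 Lysed, run on SDS-PAGE and transferred to PVDF. Probed with primary antibodies overnight at 4 °C, then HRP secondaries, with ECL detection. Band densitometry normalized to loading control and to DMSO-treated cells. Averages of at least three independent experiments.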

Experiment [3] addresses Baculoviral IAP repeat-containing protein 2 (Homo sapiens) (UniProt Q13490). In words: Induction of cIAP1 degradation in human MM1.S cells at 1 uM incubated for 16 hrs by western blot analysis. In kind it is cell-based. The method, boiled down:
as §1

The target is the same in experiment [4]. In words: Induction of cIAP1 degradation in human MM1.S cells assessed as remaining protein level at 0.1 uM incubated for 16 hrs by western blot analysis. Type of experiment: cell-based. The method, boiled down: as §2
Experiment [5] concerns the target von Hippel-Lindau disease tumor suppressor (Homo sapiens) (UniProt P40337). Description: Induction of VHL30 degradation in human MM1.S cells assessed as remaining protein level at 0.1 uM incubated for 16 hrs by western blot analysis. In kind it is cell-based. The method, boiled down: as §1
Experiment [6] concerns the target Baculoviral IAP repeat-containing protein 2 (Homo sapiens) (UniProt Q13490). In words: Induction of cIAP1 degradation in human VHL knock-out HG-3 cells at 1 uM incubated for 16 hrs by western blot analysis. In kind it is cell-based. The method, boiled down: (§3)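 HG3 cells expressing Cas9 (lentiviral, blasticidin-selected) transduced with sgRNA against VHL or control luciferase (≥95% tomato-positive by FACS at 48 h); treated 1 μM for 16 h; lysed, SDS-PAGE, PVDF immunoblot with ECL detection, bands quantified by densitometry.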

Experiment [7] deals with T1, von Hippel-Lindau disease tumor suppressor/Baculoviral IAP repeat-containing protein 2 (Homo sapiens) (UniProt Q13490+P40337). In words: PROTAC activity at VHL/IAP in human HG-3 cells harboring wild type VHL assessed as induction of cIAP1 degradation at 1 uM incubated for 16 hrs by western blot analysis. Type of experiment: cell-based. The method, boiled down: as §3
T1 sequence (P40337 whole entry, looked up): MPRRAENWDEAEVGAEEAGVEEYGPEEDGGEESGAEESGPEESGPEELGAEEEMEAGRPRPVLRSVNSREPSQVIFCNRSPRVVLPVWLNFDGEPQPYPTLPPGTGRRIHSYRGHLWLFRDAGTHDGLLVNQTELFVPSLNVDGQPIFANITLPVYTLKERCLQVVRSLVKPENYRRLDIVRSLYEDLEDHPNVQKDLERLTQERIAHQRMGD
T1 sequence (Q13490 whole entry, looked up): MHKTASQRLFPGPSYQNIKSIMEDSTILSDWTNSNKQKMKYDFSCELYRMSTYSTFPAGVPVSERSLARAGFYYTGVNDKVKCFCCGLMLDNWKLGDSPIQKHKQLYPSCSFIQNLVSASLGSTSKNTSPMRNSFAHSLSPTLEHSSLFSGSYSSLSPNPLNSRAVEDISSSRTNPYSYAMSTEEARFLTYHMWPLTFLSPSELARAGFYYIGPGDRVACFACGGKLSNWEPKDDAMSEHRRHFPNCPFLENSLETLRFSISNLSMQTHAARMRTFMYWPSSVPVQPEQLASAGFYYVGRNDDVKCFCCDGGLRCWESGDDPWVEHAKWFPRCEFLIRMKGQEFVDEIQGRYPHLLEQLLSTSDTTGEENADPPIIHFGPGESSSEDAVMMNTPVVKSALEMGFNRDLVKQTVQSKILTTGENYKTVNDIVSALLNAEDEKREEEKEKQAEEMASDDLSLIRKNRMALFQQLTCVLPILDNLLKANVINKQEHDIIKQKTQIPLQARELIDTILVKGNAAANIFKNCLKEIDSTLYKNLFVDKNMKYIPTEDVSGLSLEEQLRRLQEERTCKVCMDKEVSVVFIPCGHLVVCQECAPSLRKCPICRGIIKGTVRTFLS

The target of experiment [8] is T2, von Hippel-Lindau disease tumor suppressor/E3 ubiquitin-protein ligase XIAP (Homo sapiens) (UniProt P98170+P40337). Description: PROTAC activity at VHL/IAP in human HG-3 cells harboring wild type VHL assessed as induction of XIAP degradation at 1 uM incubated for 16 hrs by western blot analysis. In kind it is cell-based. The method, boiled down:
as §3

Experiment [9] addresses T3, von Hippel-Lindau disease tumor suppressor/IAP (Homo sapiens) (UniProt P98170+Q13489+Q13490+P40337). Description: PROTAC activity at VHL/IAP in human MM1.S cells assessed as induction of VHL30 degradation by measuring remaining protein level at 0.1 uM incubated for 16 hrs by western blot analysis. Type of experiment: cell-based. The method, boiled down: as §1
For experiment [10], the target named is T2, von Hippel-Lindau disease tumor suppressor/E3 ubiquitin-protein ligase XIAP (Homo sapiens). In words: PROTAC activity at VHL/IAP in human MM1.S cells assessed as induction of XIAP degradation at 0.1 to 1 uM incubated for 16 hrs by western blot analysis. Type of experiment: cell-based. The settings on record: dose 0.1-1 µM. The method, boiled down: as §1

In experiment [11] the target is von Hippel-Lindau disease tumor suppressor/Baculoviral IAP repeat-containing protein 3 (Homo sapiens) (UniProt Q13489+P40337). Description: PROTAC activity at VHL/IAP in human MM1.S cells assessed as induction of cIAP2 degradation at 0.1 to 1 uM incubated for 16 hrs by western blot analysis. The settings on record: dose 0.1-1 µM. Type of experiment: cell-based. The method, boiled down:
(§4)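 MM.1S cells (RPMI-1640, 10% FBS, 1% pen/strep, 1% L-glutamine, 37 °C, 5% CO2) exposed to compound or DMSO for 16 h. Lysed in IP lysis buffer, SDS-PAGE, PVDF transfer, primary antibody overnight at 4 °C, HRP secondary, ECL detection. Bands quantified densitometrically, normalized to loading control and DMSO, reported as remaining protein; at least three independent experiments.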

For experiment [12], the target named is T1, von Hippel-Lindau disease tumor suppressor/Baculoviral IAP repeat-containing protein 2 (Homo sapiens). Description: PROTAC activity at VHL/IAP in human MM1.S cells assessed as induction of cIAP1 degradation at 0.1 to 1 uM incubated for 16 hrs by western blot analysis. Type of experiment: cell-based. The settings on record: dose 0.1-1 µM. The method, boiled down: as §4

The test system of another experiment is RPMI-8226. Description: Cytotoxicity against human RPMI-8226 cells assessed as reduction in cell viability measured after 96 hrs in presence of TNF-alpha by CellTiter-Glo luminescent assay. Type of experiment: functional, cell-based. To be noted: RPMI-8226, 96 h. The method, boiled down: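 Cells kept in RPMI-1640 with 10% FBS, 1% penicillin/streptomycin and 1% L-glutamine at 37 °C, 5% CO2. Seeded with compounds and incubated 96 h at 37 °C with TNF-α at 1 ng/mL. Viability read by CellTiter-Glo luminescence and normalized to DMSO-treated control. Mean ± SD of biological triplicates.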
Background: In ATP-based viability assays light output follows the ATP content of the culture.

For experiment [13], the target named is Protein cereblon/Baculoviral IAP repeat-containing protein 2 (Homo sapiens) (UniProt Q13490+Q96SW2). In words: PROTAC activity at CRBN/IAP in human MM1.S cells assessed as induction of cIAP1 degradation by measuring remaining protein level at 0.1 uM incubated for 16 hrs by western blot analysis. In kind it is cell-based. The method, boiled down:
as §1

Experiment [14] concerns the target Protein cereblon/Baculoviral IAP repeat-containing protein 3 (Homo sapiens) (UniProt Q13489+Q96SW2). Description: PROTAC activity at CRBN/IAP in human MM1.S cells assessed as induction of cIAP2 degradation by measuring remaining protein level at 0.1 uM incubated for 16 hrs by western blot analysis. Type of experiment: cell-based. The method, boiled down:
as §1

Experiment [15] has as its target Protein cereblon/E3 ubiquitin-protein ligase XIAP (Homo sapiens) (UniProt P98170+Q96SW2). In words: PROTAC activity at CRBN/IAP in human MM1.S cells assessed as induction of XIAP degradation by measuring remaining protein level at 0.1 uM incubated for 16 hrs by western blot analysis. Type of experiment: cell-based. The method, boiled down:
as §1

The target of experiment [16] is Protein cereblon-IAP (Homo sapiens) (UniProt P98170+Q13489+Q13490+Q96SW2). Description: PROTAC activity at CRBN/IAP in human MM1.S cells assessed as induction of CRBN degradation by measuring remaining protein level at 0.1 uM incubated for 16 hrs by western blot analysis. In kind it is cell-based. The method, boiled down: as §1
Experiment [17] concerns the target T3, von Hippel-Lindau disease tumor suppressor/IAP (Homo sapiens). Description: PROTAC activity at VHL/IAP in human MM1.S cells assessed as induction of VHL30 degradation at 1 uM incubated for 16 hrs by western blot analysis. In kind it is cell-based. The method, boiled down: as §1

Sequence of Baculoviral IAP repeat-containing protein 2 (Homo sapiens) (Q13490 whole entry): as the sequence (Q13490 whole entry, looked up) above
T2 sequence (P40337 whole entry, looked up): as the sequence (P40337 whole entry, looked up) above
T2 sequence (P98170 whole entry, looked up): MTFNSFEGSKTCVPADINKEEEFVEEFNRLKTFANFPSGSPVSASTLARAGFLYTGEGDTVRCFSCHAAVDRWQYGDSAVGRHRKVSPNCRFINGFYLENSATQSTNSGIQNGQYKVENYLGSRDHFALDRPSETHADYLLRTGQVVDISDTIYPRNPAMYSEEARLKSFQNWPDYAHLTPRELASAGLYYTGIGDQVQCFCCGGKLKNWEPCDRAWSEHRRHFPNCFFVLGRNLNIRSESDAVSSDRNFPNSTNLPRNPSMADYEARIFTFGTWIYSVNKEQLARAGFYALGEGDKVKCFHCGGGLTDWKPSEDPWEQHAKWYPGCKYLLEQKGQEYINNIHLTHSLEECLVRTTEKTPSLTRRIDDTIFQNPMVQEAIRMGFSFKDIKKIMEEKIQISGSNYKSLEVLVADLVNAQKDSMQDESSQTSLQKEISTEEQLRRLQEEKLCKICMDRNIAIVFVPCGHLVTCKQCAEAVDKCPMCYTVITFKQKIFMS
Sequence of Protein cereblon/Baculoviral IAP repeat-containing protein 3 (Homo sapiens) (Q13489 whole entry, looked up): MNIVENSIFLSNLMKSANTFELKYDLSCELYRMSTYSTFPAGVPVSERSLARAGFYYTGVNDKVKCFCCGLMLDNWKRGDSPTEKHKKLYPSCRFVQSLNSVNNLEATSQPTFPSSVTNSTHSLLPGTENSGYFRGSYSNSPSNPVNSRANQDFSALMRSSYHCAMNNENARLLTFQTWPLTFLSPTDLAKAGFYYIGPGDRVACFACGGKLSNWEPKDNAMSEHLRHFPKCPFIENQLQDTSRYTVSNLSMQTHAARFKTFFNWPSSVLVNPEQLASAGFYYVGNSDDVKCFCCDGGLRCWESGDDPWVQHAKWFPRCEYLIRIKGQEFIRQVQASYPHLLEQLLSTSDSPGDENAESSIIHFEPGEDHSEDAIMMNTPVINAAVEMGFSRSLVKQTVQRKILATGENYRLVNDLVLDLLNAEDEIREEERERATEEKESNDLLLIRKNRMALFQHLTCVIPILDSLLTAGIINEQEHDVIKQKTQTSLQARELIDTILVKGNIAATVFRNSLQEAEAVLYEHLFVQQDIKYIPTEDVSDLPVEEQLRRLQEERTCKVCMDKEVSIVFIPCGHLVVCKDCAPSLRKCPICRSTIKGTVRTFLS
Sequence of Protein cereblon/Baculoviral IAP repeat-containing protein 3 (Homo sapiens) (Q96SW2 whole entry, looked up): as the sequence (Q96SW2 whole entry, looked up) above
Sequence of Baculoviral IAP repeat-containing protein 3 (Homo sapiens) (Q13489 whole entry): as the sequence (Q13489 whole entry, looked up) above
Sequence of von Hippel-Lindau disease tumor suppressor (Homo sapiens) (P40337 whole entry, looked up): as the sequence (P40337 whole entry, looked up) above

Turning to `CN[C@@H](C)C(=O)N[C@H](C(=O)N1C[C@@H](Oc2cccc(OCCCCOCCCCNc3cccc4c3C(=O)N(C3CCC(=O)NC3=O)C4=O)c2)C[C@H]1C(=O)N[C@@H]1CCCc2ccccc21)C1CCCCC1` (stereo not given in full), the outcome in experiment [1] was Active.

Consider `CN[C@@H](C)C(=O)N[C@H](C(=O)N1C[C@@H](Oc2ccccc2)C[C@H]1C(=O)N[C@@H]1CCCc2ccccc21)C1CCCCC1`, for which the Activity in experiment [2] is 47%; in experiment [4] it was 7%; in [5], 72%. Further, in [3], the outcome was Active.

`CN[C@@H](C)C(=O)N[C@H](C(=O)N1CC(Oc2cccc(OCCCCCCOCCCCCCOCC(=O)N[C@H](C(=O)N3C[C@H](O)C[C@H]3C(=O)NCc3ccc(-c4scnc4C)cc3)C(C)(C)C)c2)C[C@H]1C(=O)N[C@@H]1CCCc2ccccc21)C1CCCCC1` (single isomer, unassigned): the result in [6], in experiment [7] and in [8] was Active.

As to `CN[C@@H](C)C(=O)N[C@H](C(=O)N1C[C@@H](Oc2cccc(OCCOCCOCC(=O)N[C@H](C(=O)N3C[C@H](O)C[C@H]3C(=O)NCc3ccc(-c4scnc4C)cc3)C(C)(C)C)c2)C[C@H]1C(=O)N[C@@H]1CCCc2ccccc21)C1CCCCC1`, the outcome in experiment [6], in experiment [7] and in experiment [8] was Active.

With `CN[C@@H](C)C(=O)N[C@H](C(=O)N1C[C@@H](Oc2cccc(OCCCCC(=O)N[C@H](C(=O)N3C[C@H](O)C[C@H]3C(=O)NCc3ccc(-c4scnc4C)cc3)C(C)(C)C)c2)C[C@H]1C(=O)N[C@@H]1CCCc2ccccc21)C1CCCCC1`, the Activity in [9] amounted to 38%. Also, the result in [10], in experiment [11] and in [12] was Active.

As to `CN[C@@H](C)C(=O)N[C@H](C(=O)N1C[C@@H](Oc2cccc(OCCCCCOCCCCCOCCCCCCNc3cccc4c3C(=O)N(C3CCC(=O)NC3=O)C4=O)c2)C[C@H]1C(=O)N[C@@H]1CCCc2ccccc21)C1CCCCC1` (stereo not given in full), the outcome in experiment [1] was Active.

Consider `CN[C@@H](C)C(=O)N[C@H](C(=O)N1C[C@@H](Oc2cccc(OCCCCCCCC(=O)N[C@H](C(=O)N3C[C@H](O)C[C@H]3C(=O)NCc3ccc(-c4scnc4C)cc3)C(C)(C)C)c2)C[C@H]1C(=O)N[C@@H]1CCCc2ccccc21)C1CCCCC1`, for which the result in experiment [6], in experiment [7] and in experiment [8] was Active.

As to `CN[C@@H](C)C(=O)N[C@H](C(=O)N1C[C@@H](Oc2cccc(OCCCCC(=O)N[C@H](C(=O)N3C[C@@H](O)C[C@H]3C(=O)NCc3ccc(-c4scnc4C)cc3)C(C)(C)C)c2)C[C@H]1C(=O)N[C@@H]1CCCc2ccccc21)C1CCCCC1`, the IC50 in the experiment with RPMI-8226 is more than 5 µM.

On to `CN[C@@H](C)C(=O)N[C@H](C(=O)N1C[C@@H](Oc2cccc(OCCCCCCCCNc3cccc4c3C(=O)N(C3CCC(=O)NC3=O)C4=O)c2)C[C@H]1C(=O)N[C@@H]1CCCc2ccccc21)C1CCCCC1` (stereo not given in full), for which the Activity in experiment [13] is 5%; in [14], 14%; in experiment [15], 4%; in experiment [16], 90%.

As for `CN[C@@H](C)C(=O)N[C@H](C(=O)N1C[C@@H](Oc2cccc(OCCCCOCCCC(=O)N[C@H](C(=O)N3C[C@H](O)C[C@H]3C(=O)NCc3ccc(-c4scnc4C)cc3)C(C)(C)C)c2)C[C@H]1C(=O)N[C@@H]1CCCc2ccccc21)C1CCCCC1`, the outcome in experiment [17] was Active.
